This is one part of a sample in which hits are shown more often than they occur.
T cruzi repl: blocks replication of Trypanosoma cruzi; AID 1885; T. cruzi beta-gal in NIH3T3, luminescence, 90 h; 1.4% of 300,000 active; inhibition, % (no concentration beside the values);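 active = mean inhibition across valid replicates above about 55%, limit read from the data; inconclusive = mean below that limit but half or more replicates reach it; inactive = mean below it, under half of replicates reach it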;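 note: signal also drops with host cell toxicity which is not excluded here; higher percent means less beta-gal luminescence so fewer parasites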
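System – NIH/3T3 host cells with β-galactosidase reporter T. cruzi · Doses – single 50 nL compound addition per well in DMSO · Reagent – 5000 T. cruzi trypomastigotes/well · Medium – Low-serum DMEM with 2% FBS · Timing – ≥90 h infection period, 3 h prior cell attachment · Evaluation – parasite load inhibition, % · Technique – GalScreen luminescence, 60 min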
NALP3 yeast inh: inhibitors of NALP3 inflammasome in yeast | Yeast reconstituted NLRP3/ASC/caspase-1, beta-gal luminescence, 24 h | inhibition, % at 10 µM | 0.39% of 330,000 active;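 active = inhibition of 50% or more; inactive = inhibition below 50%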
NALP1 inh: NALP1 inhibition; AID 2071; inhibition, % at 10 µM; S. cerevisiae NALP1/ASC/caspase-1 growth, X-gal OD620, 72 h; 0.61% of 280,000 active; in the data active = inhibition mostly above about 24%, no sharp cut-off; inactive = mostly below about 32%
Calb FLC: C. albicans growth modulation with fluconazole | growth inhibition, % (no concentration beside the values) | C. albicans CaCi-2 + fluconazole, Alamar Blue growth, 48 h | AID 1979 | 0.57% of 300,000 active;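 active = growth inhibition above about 58% in most replicates, limit read from the data, passing the limit was not always enough; inconclusive = exactly half the replicates above a set limit; inactive = most replicates below a set limit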;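 note: all wells also contain fluconazole at 8 µg/ml as a sub-toxic cotreatment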
Lmaj promast: reduces viability of Leishmania major promastigotes; resazurin fluorescence viability; inhibition, % at 10 µM; 9% of 200,000 active; AID 1063; in the data active = inhibition above about 50%;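 note: promastigotes grown with compound for 44 hours at 28 °C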
PolyA inh: inhibitors of polyadenylation in S. cerevisiae; S. cerevisiae SKY197-pL101 polyadenylation reporter, beta-gal luminescence; efflux-impaired pdr1/pdr3 knockout yeast; score 100 = 6 SD above DMSO; activity score, % at 12 µM; 0.02% of 300,000 active; AID 1875;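 active = lowest replicate activity score at least 50, where 100 means six control SD above control mean; inconclusive = lowest score under 50 but half or more replicates reach 50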;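 note: yeast exposed to compound for 9 h at 30 °C; higher score means more reporter readthrough which indicates perturbed polyadenylation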
A number is an active result; n = inactive; u = inconclusive; x = no result given.

SMILES	T cruzi repl	NALP3 yeast inh	NALP1 inh	Calb FLC	Lmaj promast	PolyA inh
CC1(c2ccc3ccccc3c2)NC(=O)N(CC(=O)N2CCN(Cc3ccccc3)CC2)C1=O (stereo not given)	x	n	x	x	x	x
Cc1ccccc1OCC(O)Cn1c(=N)n(Cc2ccccc2)c2ccccc21 (stereo not given)	54.7	n	x	n	x	n
O=C(CC1OC(=O)c2ccccc21)Nc1cc(Cl)ccc1N1CCOCC1 (stereo not given)	x	n	x	x	x	x
C#Cc1ccc(CN2CCN(CCCc3ccccc3)C(CCO)C2)cc1 (stereo not given)	n	n	n	n	x	n
COc1cccc2[nH]c3c(N4CCC(C(N)=O)CC4)ncnc3c12	n	n	n	n	n	n
CC(C)c1ccccc1NC(=S)NC1CCN(Cc2ccccc2)CC1	n	n	n	n	74	n
COC(=O)[C@H]1C[C@@H]1[C@H](NC(=O)c1ccccc1)c1ccccc1	n	n	n	n	n	n
Nn1c(SCC(=O)NCC2CCCO2)nnc1-c1ccco1 (stereo not given)	x	n	x	x	x	x
CCN(c1ccccc1)S(=O)(=O)c1ccc(Cl)c(NC(=O)COC(=O)c2ccc[nH]c2=O)c1	n	n	n	n	x	n
O=C(Nc1cc(C(F)(F)F)ccc1-n1cncn1)c1ccc(-c2ccccc2)cc1	74	n	n	n	90	n
CCOC(=O)C1CCCN(C(=O)CCn2nnnc2CN2CCOCC2)C1 (stereo not given)	n	n	34.7	n	x	n
O=C(Cc1cccs1)NC(c1ccccc1)c1ccccc1	n	n	n	n	n	n
Cc1c(C(=O)N2CCN(Cc3ccccc3)CC2)oc2c1C(=O)CC(C)(C)C2	n	n	n	n	x	n
C=CS(=O)(=O)c1sc(Cl)c(N2CCOCC2)c1[N+](=O)[O-]	55	x	n	n	n	n
Cc1cc(C)c(C)c(OCCOCCN2CCOCC2)c1	n	n	n	n	55.4	n
N/C(=N\OC(=O)CSc1ccccc1)c1ccc([N+](=O)[O-])cc1	n	n	n	u	64	n
CC(=O)c1cc(CN2CCN(Cc3ccccc3)C(CCO)C2)cs1 (stereo not given)	n	n	n	n	65	n
COc1cc(S(=O)(=O)NCCCN2CCOCC2)ccc1Cl	n	n	n	n	93	n
COc1ccc(Cl)cc1N(CC(=O)Nc1ccccc1C(=O)NCc1ccco1)S(C)(=O)=O	n	n	n	n	82.7	n
COc1ccc([N+](=O)[O-])cc1NS(=O)(=O)c1cc(C(=O)O)ccc1OC	n	n	n	n	x	n
NC(=O)c1cc([N+](=O)[O-])ccc1NCc1cccc2ccccc12	x	n	x	x	x	x
Cc1ccccc1OCC(O)CN1CCN(CCN2C(=O)c3cccc4cccc(c34)C2=O)CC1 (stereo not given)	56	n	n	n	100	n
Cc1ccc2[nH]c(=O)c(C(c3nnnn3CCc3ccccc3)N3CCOCC3)cc2c1 (stereo not given)	n	n	n	n	97	n
CCOc1ncccc1C(=O)OCC(=O)NCCc1ccc(S(N)(=O)=O)cc1	x	n	x	x	x	x
O=C(COc1ccc(Cl)cc1)N(Cc1ccccc1)c1ccccn1	n	n	n	n	n	n
SMILES	T cruzi repl	NALP3 yeast inh	NALP1 inh	Calb FLC	Lmaj promast	PolyA inh
CCN1CCN(CCCOc2ccc(-c3ccccc3)cc2)CC1	72	n	n	n	98	n
O=C(NCc1nc(-c2ccc(C(F)(F)F)cc2)no1)Nc1ccc(OC(F)(F)F)cc1	n	n	x	n	x	u
COc1ccc(CC(=O)N(Cc2ccccc2)C(C)C)cc1	n	n	n	n	x	n
Cc1ccc(-n2c(C)cn(C(=O)c3ccccc3)c2=S)cc1	n	n	n	n	n	n
COC(=O)c1ccc(OC)c(CN2CCCN(Cc3cc(C)ccc3C)S2(=O)=O)c1	69	n	n	n	x	n
Nc1c(-c2nn[nH]n2)cnn1-c1cc(Cl)cc(Cl)c1	n	n	x	n	x	n
CC1CC(C)CN(S(=O)(=O)c2cccc3nsnc23)C1 (stereo not given)	n	n	n	n	x	n
COc1ccc(S(=O)(=O)NCCN2CCOCC2)cc1Br	n	n	n	n	x	n
CCOC(=O)C1=C(C)NC(C)=C(C(=O)OCC)C1c1sccc1C	n	n	n	n	96	n
CCOc1ccc(S(=O)(=O)NCCCN2CCOCC2)cc1	n	n	n	n	92	n
Cn1c(=O)c2sccc2n2c(CCCC(=O)NCc3ccc(F)cc3)nnc12	n	n	n	n	x	n
CN(C(=O)CN1C(=O)c2ccccc2S1(=O)=O)C1CCCCC1	x	n	x	x	x	x
CCOC(=O)N1CCN(CC(O)COCc2ccc(Cl)cc2)CC1 (stereo not given)	x	x	n	x	93	x
Cc1ccc(S(=O)(=O)CC(O)COc2ccc(C#N)cc2)cc1 (stereo not given)	n	n	n	n	n	n
O=C(COC(=O)c1c(Cl)ccc(Cl)c1Cl)NC(=O)NCc1ccccc1	n	n	n	u	78.8	n
CC(=O)NC(c1ccc(Cl)cc1)c1c(O)ccc2ccc(O)cc12 (stereo not given)	n	n	n	n	n	n
CN(C)c1ccc(NC(=O)c2cccc(N3C(=O)CCC3=O)c2)cc1	n	n	39.9	n	n	n
Cc1cccc(NC(=O)c2ccc([N+](=O)[O-])cc2Cl)n1	n	n	n	n	n	n
CN(C)c1ncc(S(=O)(=O)c2ccc(Cl)cc2)c(-c2ccccc2)n1	n	n	n	n	n	n
COc1ccc(OC)c(NC(=O)Nc2ccc3[nH]ccc3c2)c1	n	n	x	n	x	n
c1ccc(/N=C2\N=C(Nc3ccccn3)c3ccccc32)nc1	64.9	n	x	n	x	n
O=C(CCNc1ccc(Br)cc1)c1cccc([N+](=O)[O-])c1	n	n	n	n	88	n
Cc1cccc(NS(=O)(=O)c2ccc3c(c2)OCCO3)c1	n	n	n	n	74	n
CCN(CC)CCN(C(=O)c1cc2ccccc2cc1OC)c1nc2ccc(OC)cc2s1	n	n	n	80.5	x	n
Cc1ccc2c(Cl)cc(Cl)c(OCC(=O)Nc3cc(S(=O)(=O)N(C)C)ccc3C)c2n1	n	n	n	n	68.5	n
O=S(=O)(NCCN1CCOCC1)c1cccs1	n	n	n	n	n	n
CSc1ccccc1NC(=O)CO/N=C(\C)c1cc2ccccc2o1	n	n	n	n	95	n
O=C(NC(Nc1cc(C(F)(F)F)ccc1Cl)C(=O)c1ccccc1)c1ccccc1 (stereo not given)	58	n	n	n	n	n
